Rows were chosen to be rich in hits. Some 0.7% of all compounds tested hit in one or more screens of this group.
FXN GAA850 act: frataxin GAA850 promoter activation. activation, % at 6 µM. HEK293 lucGAA850 FXN promoter luciferase reporter, 24 h; percent of 10 µM SAHA response. 360,000 compounds, 0.56% hits;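 active means activation above the average of all compounds screened plus 3 SD, cutoff fixed separately per campaign, cut at about 7.5% in these data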;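 further: 0% = DMSO wells and 100% = 10 µM SAHA wells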
proCasp7 act: counter-screen: procaspase-7 (human) activation. P55210. recombinant procaspase-7, Ac-DEVD-pNA absorbance 405 nm; D23A/D198A/D206A triple mutant, cannot self-cleave; scale: DMSO 0, 5 µM enzyme 100. activation, % at 8.5 µM. 330,000 compounds, 0.093% hits. AID 463210;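 active means percent activation above the screen-wide mean plus 3 SD, cut at about 25% in these data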
Target sequence (P55210 whole entry D23A/D198A/D206A): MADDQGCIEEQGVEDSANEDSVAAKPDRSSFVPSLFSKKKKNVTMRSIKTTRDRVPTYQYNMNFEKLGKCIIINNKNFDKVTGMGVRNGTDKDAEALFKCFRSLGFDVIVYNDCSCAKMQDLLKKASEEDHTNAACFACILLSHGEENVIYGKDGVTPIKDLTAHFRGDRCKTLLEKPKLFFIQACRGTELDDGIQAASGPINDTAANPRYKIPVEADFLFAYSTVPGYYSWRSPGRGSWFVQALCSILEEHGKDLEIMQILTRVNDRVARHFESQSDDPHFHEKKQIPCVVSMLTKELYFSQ
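Material: Procaspase-7 triple mutant (PC-7 D3A) | Quantity: 2 µM procaspase-7 mutant as dispensed | Reagent: DEVD-pNA substrate | Times: 1 h preincubation, 2 h reaction | Technique: 405 nm absorbance of p-nitroaniline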
procasp3 activ: activates human procaspase-3; activation, % at 8.5 µM; recombinant procaspase-3 D3A, Ac-DEVD-pNA absorbance 405 nm; P42574; 330,000 compounds, 0.11% hits;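 active means activation above the mean of all tested compounds plus 3 SD, cut at about 21% in these data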;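 further: 0% = DMSO alone and 100% = DMSO wells spiked with extra 5 µM PC-3 D3A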
Target sequence (P42574 whole entry D9A/D28A/D175A): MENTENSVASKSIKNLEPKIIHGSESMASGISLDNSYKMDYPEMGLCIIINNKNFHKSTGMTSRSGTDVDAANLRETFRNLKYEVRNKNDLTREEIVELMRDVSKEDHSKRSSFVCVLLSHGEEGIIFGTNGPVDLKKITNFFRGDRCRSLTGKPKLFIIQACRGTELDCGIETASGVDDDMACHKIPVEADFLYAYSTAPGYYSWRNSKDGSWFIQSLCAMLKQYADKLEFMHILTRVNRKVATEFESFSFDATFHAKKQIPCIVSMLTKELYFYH
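System: Procaspase-3 D3A mutant. Medium: Zinc-free 300 mM NaCl, 50 mM HEPES, 0.01% Triton X-100. Schedule: 1 h preincubation plus 2 h reaction at 25 °C. Measured by: 405 nm absorbance of p-nitroaniline, reads at 0 and 120 min. Read-out: percent activation relative to control range.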
PC3 dual counter: counter-screen: procaspase-3 (human) activation | shares compounds with proCasp7 act | recombinant PC-3 D3A, Ac-DEVD-pNA absorbance 405 nm; aspartates 9, 28, 175 changed to alanine; 100% = enzyme control | activation, % at 8.5 µM | 290 tested, under 10 active | AID 493114;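 active means mean percent activation across triplicates above a set limit taken from the earlier primary procaspase-3 screen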;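 further: 0% = DMSO wells and 100% = DMSO wells with 5 µM added PC-3 D3A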
PC7 dual conf: procaspase-7 (human) activation, dual activator confirmation | recombinant procaspase-7, Ac-DEVD-pNA absorbance 405 nm; D23A/D198A/D206A mutant that cannot self-cleave | activation, % at 8.5 µM | AID 493115 | 290 tested, under 10 active | shares compounds with proCasp7 act;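 active means mean activation above a set limit carried over from the earlier primary screen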;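 further: 0% = DMSO only and 100% = DMSO with added 5 µM PC-7 enzyme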
* = called active by the depositor; / = no result shown.

SMILES | FXN GAA850 act | proCasp7 act | procasp3 activ | PC3 dual counter | PC7 dual conf
CCOc1ccc(OCc2ccc(C(=O)O)o2)cc1 | 2 | -2 | -12 | / | /
O=C(c1cc2c(s1)-c1ccccc1OC2)N1CCc2ccccc2C1 | 1 | 27* | 12 | 3 | 2
COc1ccc(N(C(=O)c2snc(C(N)=O)c2N)C(C(=O)NCc2ccc(F)cc2)c2ccc(C)o2)c(OC)c1 (stereo unspecified) | 0 | 26* | 5 | 2 | 2
COc1c(CC=C(C)C)c(O)cc2oc(=O)c3c4ccc(O)cc4oc3c12 | 0 | 27* | 27* | -29 | -35
COc1ccc(N(CC(=O)N2CCOCC2)S(C)(=O)=O)cc1Cl | 0 | 8 | 5 | / | /
CCN=c1scc(-c2ccccc2)n1/N=C/c1ccccn1 | -7 | -23 | -12 | / | /
CCOc1ccc(NC(=O)CN(C)C(=O)Cc2ccc3c(c2)OCCO3)cc1OCC | 0 | / | / | / | /
CN(C(=O)COC(=O)c1cc(S(=O)(=O)N2CCOCC2)ccc1F)C1CCS(=O)(=O)C1 (stereo unspecified) | 0 | 5 | 9 | / | /
Fc1ccc(C2=NN(c3ccccc3)C(c3ccco3)C2)cc1 (stereo unspecified) | 3 | 44* | 32* | -29 | -34
CCCOc1ccccc1/C=C1\SC(N2CCCCC2)=NC1=O | -4 | 5 | -1 | / | /
Cc1ccccc1C1CC(=O)Oc2cc(O)ccc21 (stereo unspecified) | 1 | 5 | 7 | / | /
COc1ccc2nc(NC(=O)c3sc4nc(C)cc(C)c4c3N)sc2c1 | 4 | 71* | 21 | -29 | -36
COc1ccc(-c2c(NC(=O)c3ccco3)oc3c(C)cccc3c2=O)cc1 | 0 | 3 | 8 | / | /
NS(=O)(=O)c1ccc(NC(=O)/C=C/c2cn(-c3ccccc3)nc2-c2cccc(Cl)c2)cc1 | -1 | 72* | 55* | -28 | -6
O=c1sc(N2CCN(c3ccc(F)cc3)CC2)nc2ccsc12 | 5 | -4 | -4 | / | /
CCN1C(=O)c2cccc3c(S(=O)(=O)N4CCC(C)CC4)ccc1c23 | -1 | -1 | -3 | / | /
CCN(CC(=O)Nc1ccc(NC(C)=O)cc1)C(=O)/C=C/c1ccc(S(=O)(=O)N2CCCCCC2)cc1 | 1 | 1 | -6 | / | /
c1ccc(Cn2c(-c3ccco3)nc3nc4ccccc4nc32)cc1 | 6 | 46* | 12 | -31 | -36
Cc1cc(C)n2nc(CC(=O)NNC(=O)COc3ccccc3)nc2n1 | -1 | 9 | 2 | / | /
OC[C@@H]1[C@@H](c2ccccc2)C(c2ccccc2)=NN1c1ccccc1 | 1 | 31* | 17 | -30 | -36
Cc1ccc(S(=O)(=O)NC2c3cccc4cccc(c34)C2Sc2ncccn2)cc1 (stereo unspecified) | 4 | 4 | -6 | / | /
CCOC(=O)c1nc(Nc2cc(Cl)ccc2OC)c2ccccc2n1 | 0 | 26* | 8 | -25 | -33
CCOCC(=O)Nc1nc2ccc(OCC)cc2s1 | 3 | 6 | 5 | / | /
Cc1ccc(C)c(C(=O)CSc2nc(C)cc(=O)[nH]2)c1 | 0 | -2 | 2 | / | /
O=c1c(O)c(-c2ccc3c(c2)OCO3)oc2ccccc12 | 3 | 30* | 37* | 23* | 19
SMILES | FXN GAA850 act | proCasp7 act | procasp3 activ | PC3 dual counter | PC7 dual conf
CCOC(=O)/C(=C/c1ccc(OC(F)F)cc1)C1=Nn2c(nnc2-c2ccc(Cl)cc2)SC1 | 4 | / | / | / | /
Cc1ccc(C(=O)/C=C/c2ccc(F)cc2)o1 | 5 | -2 | 6 | / | /
COC(=O)C1C(O)=C(C=Nc2ccc(N)cc2)C(=O)CC1(C)C (stereo unspecified) | -1 | 36* | 11 | 3 | 0
CCc1ccc2c(c1)C(=O)c1ccccc1C2=O | 8 | 9 | -3 | / | /
Cc1ccc(S(=O)(=O)NCc2ccccc2)cc1C(=O)N(C)CC(=O)Nc1c(Cl)cccc1Cl | -3 | 6 | -1 | / | /
COc1ccc(NC(=O)c2coc(C)c2)cc1 | 5 | -5 | 4 | / | /
C[C@@H](C(=O)CC(=O)OC(C)(C)C)[C@@H](O)c1c(F)cccc1Cl | 1 | -16 | 3 | / | /
COc1cc2c(cc1OC)C(C)N(C(=O)c1cc3c(s1)-c1ccccc1OC3)CC2 (stereo unspecified) | 1 | 37* | 26* | 13 | 11
CC1CC(C)CN(C(=O)c2nn(C)c3c2CSc2ccccc2-3)C1 (stereo unspecified) | -1 | -10 | -19 | / | /
COc1cccc(CNC(=O)CN2C(=O)COc3ccc(S(=O)(=O)N4CCCC4)cc32)c1 | -1 | 2 | -2 | / | /
COc1cc(C2C3=C(CC(C)(C)CC3=O)Nc3c2c(=O)[nH]c(=O)n3Cc2ccccc2)ccc1O (stereo unspecified) | 1 | 13 | 10 | / | /
COc1ccc(C(=O)COC(=O)Cn2[nH]c(=O)c3ccccc3c2=O)c(OC)c1 | 1 | 5 | -6 | / | /
O=C1C2C3C=CC(C2C(=O)N1CCO)C1C(=O)N(CCO)C(=O)C31 (stereo unspecified) | 0 | 12 | 8 | / | /
O=C(NCCCC(=O)N1CCCCC1)c1ccc(Cl)cc1 | -1 | / | / | / | /
Cc1ccc2c(CC(=O)NCC3(N4CCOCC4)CCCCC3)coc2c1C | 0 | -1 | 1 | / | /
COCc1cc(C)nc(OCC(=O)N/N=C/c2ccc(-c3cc([N+](=O)[O-])ccc3C)o2)c1C#N | 1 | 5 | -4 | / | /
Clc1ccc(C2=Nn3c(nnc3-c3cc(-c4ccccc4)n[nH]3)SC2)cc1 | 1 | -2 | -1 | / | /
Cc1c(CC(=O)N2CCN(C(=O)C3COc4ccccc4O3)CC2)c(=O)oc2cc(O)ccc12 (stereo unspecified) | 1 | 30* | 24* | -28 | -34

Screens: PubChem, The Scripps Research Institute Molecular Screening Center
